Like-named read-outs stand apart in the source and are kept apart here.
Legend:
HT-29 [1] = assay: Cytotoxic activity, crystal violet staining; format: cell-based, human; conditions: read-out: IC50 HT-29, HT-29 cells, 72 hours incubation
[2] = target: T1, recombinant human TrxR (TrxR1) (Homo sapiens, UniProt Q16881); assay: Thioredoxin reductase inhibition assay; format: biochemical
T1 sequence (Q16881 1-499 isoform Q16881-5): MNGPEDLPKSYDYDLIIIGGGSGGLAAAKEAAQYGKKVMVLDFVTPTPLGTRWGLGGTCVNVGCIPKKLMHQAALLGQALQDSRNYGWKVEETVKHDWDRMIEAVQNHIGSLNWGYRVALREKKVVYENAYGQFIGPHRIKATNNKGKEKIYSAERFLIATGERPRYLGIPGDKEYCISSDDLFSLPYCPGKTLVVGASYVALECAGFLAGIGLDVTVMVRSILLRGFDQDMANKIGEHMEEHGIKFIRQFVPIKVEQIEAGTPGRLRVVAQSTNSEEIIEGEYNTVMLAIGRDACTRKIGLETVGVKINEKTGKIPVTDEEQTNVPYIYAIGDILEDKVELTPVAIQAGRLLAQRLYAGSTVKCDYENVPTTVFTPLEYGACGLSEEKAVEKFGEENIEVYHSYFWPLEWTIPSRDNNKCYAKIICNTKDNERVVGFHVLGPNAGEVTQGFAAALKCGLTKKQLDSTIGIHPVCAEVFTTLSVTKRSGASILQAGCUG

MCF-7 = assay: Cytotoxic activity, crystal violet staining; format: cell-based, human; conditions: read-out: IC50 MCF-7, MCF-7 cells, 96 hours incubation
A-549 = assay: Cytotoxic activity, crystal violet staining; format: cell-based, human; conditions: read-out: IC50 A-549, A-549 cells, 72 hours incubation
Stability in water = format: physicochemical; conditions: 4 mg in DMSO-d6 (0.4 mL) diluted with D2O to 0.5 mL, 48 hours
[3] = test system: organoids from HGSOC tissues (HGSOC-PDTO1-4); assay: Patient-Derived Organoid cytotoxicity assay; format: cell-based, human
Method in brief: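 Patient-derived high-grade serous ovarian cancer tumor organoids (3D model) came from the C.R.O. biobank. Carboplatin, the standard treatment, served as positive control. Dose-response IC50 values were obtained per organoid line.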

A2780 [4] = conditions: read-out: average IC50 in A2780 ovarian cancer cells; literature value; cited from earlier work
A2780 [5] = assay: Cytotoxicity on ovarian cancer cell line; format: cell-based, human; conditions: read-out: IC50 A2780
HT-29 [6] = conditions: read-out: average IC50 in HT-29 colon cancer cells; literature value; cited from earlier work
[7] = test system: organoids from colon cancer tissues (CRC-PDTO1-4); assay: Patient-Derived Organoid cytotoxicity assay; format: cell-based, human
Method in brief: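 Patient-derived colorectal cancer tumor organoids (3D model) came from the C.R.O. biobank. Oxaliplatin, the standard treatment, served as positive control. Dose-response IC50 values were obtained per organoid line.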

[8] = read-out: IC50 HGSOC-PDTO1, organoid HGSOC-PDTO1, 96 hours of treatment
[9] = read-out: IC50 HGSOC-PDTO2, organoid HGSOC-PDTO2, 96 hours of treatment
[10] = read-out: IC50 HGSOC-PDTO3, organoid HGSOC-PDTO3, 96 hours of treatment
[11] = read-out: IC50 HGSOC-PDTO4, organoid HGSOC-PDTO4, 96 hours of treatment
[12] = read-out: IC50 CRC-PDTO1, organoid CRC-PDTO1, 96 hours of treatment
[13] = read-out: IC50 CRC-PDTO2, organoid CRC-PDTO2, 96 hours of treatment
[14] = read-out: IC50 CRC-PDTO3, organoid CRC-PDTO3, 96 hours of treatment
[15] = read-out: IC50 CRC-PDTO4, organoid CRC-PDTO4, 96 hours of treatment
[16] = 50 μM for 96 hours, compared to non-treated controls

Molecule | IC50 (HT-29 [1]) [µM] | IC50 (MCF-7) [µM] | IC50 (A-549) [µM] | other results
CC(C)c1cccc(C(C)C)c1-n1ccn(-c2c(C(C)C)cccc2C(C)C)[c]1=[Au][Se]c1ccccc1 [1a, [Au(IPr)Se(C6H5)]] | 3.1 ± 0.5 | 3.6 ± 0.5 | 4.5 ± 0.9 | inhibition of the enzyme (TrxR1) ([2]; highest applied dosage of 100 μM): did not show any inhibition; stability in water (Stability in water): No change
CC(C)c1cccc(C(C)C)c1N1CCN(c2c(C(C)C)cccc2C(C)C)[C]1=[Au][Se]c1ccccc1 [1b, [Au(SIPr)Se(C6H5)]] | > 100 | > 100 | > 100 | –
Cc1cc(C(c2ccccc2)c2ccccc2)c(-n2ccn(-c3c(C(c4ccccc4)c4ccccc4)cc(C)cc3C(c3ccccc3)c3ccccc3)[c]2=[Au][Se]c2ccccc2)c(C(c2ccccc2)c2ccccc2)c1 [1c, [Au(IPr*)Se(C6H5)]] | > 100 | > 100 | > 100 | –
Cc1c(C)n(-c2c(C(C)C)cccc2C(C)C)[c](=[Au][Se]c2ccccc2)n1-c1c(C(C)C)cccc1C(C)C [1d, [Au(IPr^Me)Se(C6H5)]] | > 100 | 6.1 ± 0.3 | > 100 | –
Cc1cc(C)c(N2CCN(c3c(C)cc(C)cc3C)[C]2=[Au][Se]c2ccccc2)c(C)c1 [1k, [Au(SIMes)Se(C6H5)]] | 9.9 ± 0.3 | 4.4 ± 0.1 | 6.3 ± 0.6 | –
CCC(CC)c1cccc(C(CC)CC)c1-n1ccn(-c2c(C(CC)CC)cccc2C(CC)CC)[c]1=[Au][Se]c1ccccc1 [1l, [Au(IPent)Se(C6H5)]] | > 100 | > 100 | > 100 | –
CC(C)c1cccc(C(C)C)c1-n1ccn(-c2c(C(C)C)cccc2C(C)C)[c]1=[Cu][Se]c1ccccc1 [1p, [Cu(IPr)Se(C6H5)]] | 1 ± 0.3 | 0.4 ± 0.3 | 0.7 ± 0.1 | –
CC(C)c1cccc(C(C)C)c1-n1ccn(-c2c(C(C)C)cccc2C(C)C)[c]1=[Ag][Se]c1ccccc1 [1q, [Ag(IPr)Se(C6H5)]] | 1.2 ± 0.3 | 0.9 ± 0.2 | 0.8 ± 0.1 | –
CC(=O)OC[C@H]1O[C@@H]([S-])[C@H](OC(C)=O)[C@@H](OC(C)=O)[C@@H]1OC(C)=O.CCP(CC)CC.[Au+] [Auranofin, reference compound] | 4.9 ± 0.5 | 1.5 ± 0.2 | 3.7 ± 0.4 | –
N.N.O=C([O-])C1(C(=O)[O-])CCC1.[Pt+2] [Carboplatin, reference compound] | – | – | – | IC50 [3, 8]: 3.5 ± 0.7 µM; IC50 [3, 9]: 3 ± 1 µM; IC50 [3, 10]: > 100 µM; IC50 [3, 11]: > 100 µM; IC50 (A2780 [4]): 8 µM
N.N.[Cl][Pt][Cl] [Cisplatin, reference compound] | 7 ± 0.5 | 5.3 ± 0.8 | 3 ± 0.4 | IC50 (A2780 [5]): 1 µM
O=C1[O][Pt]2([NH][C@@H]3CCCC[C@H]3[NH]2)[O]C1=O [Oxaliplatin, reference compound] | – | – | – | IC50 (HT-29 [6]): 7 µM; IC50 [7, 12]: 1.4 ± 0.9 µM; IC50 [7, 13]: 4 ± 1 µM; IC50 [7, 14]: > 100 µM; IC50 [7, 15]: > 100 µM
[Au(BzIPr)Se(C6H5)] [1f] | 1.08 ± 0.05 | 1.9 ± 0.4 | 0.32 ± 0.04 | –
[Au(IPr)Se(C6H4CF3)] [2a] | 88 ± 8 | 48 ± 5 | 55 ± 10 | –
[Au(ImPyIPr)Se(C6H5)] [1i] | 12.6 ± 0.8 | 4.3 ± 0.4 | 5.97 ± 0.08 | –
[Au(MeIMes)Se(C6H5)] [1h] | 4 ± 1 | 3.4 ± 0.6 | 4 ± 0.5 | –
[Au(MeIPr)Se(C6H5)] [1g] | 2.2 ± 0.5 | 2.4 ± 0.5 | 1.5 ± 0.3 | –
[Au(MonoIPent)Se(C6H5)] [1m] | 0.35 ± 0.05 | 0.27 ± 0.04 | 0.27 ± 0.03 | IC50 ([2]; read-out: TrxR inhibition average IC50, recombinant human TrxR, 75 min at 37 °C): 0.18 ± 0.05 µM; IC50 (A2780 [5]): 0.4 ± 0.1 µM; brightfield appearance of HGSOC PDTOs after treatment [3, 16]: visible reductions in organoid size, density, and structural integrity; IC50 [3, 8]: 17 ± 8 µM; IC50 [3, 9]: 4 ± 2 µM; IC50 [3, 10]: 6 ± 2 µM; IC50 [3, 11]: 7 ± 5 µM; stability in water (Stability in water): No change; brightfield appearance of CRC PDTOs after treatment [7, 16]: visible reductions in organoid size, density, and structural integrity; IC50 [7, 12]: 13 ± 9 µM; IC50 [7, 13]: 6 ± 2 µM; IC50 [7, 14]: 3.4 ± 0.5 µM; IC50 [7, 15]: 9 ± 5 µM
[Au(PPh3)Se(C6H5)] [1o] | 2.8 ± 0.2 | 1.7 ± 0.08 | 2.9 ± 0.4 | –

— paper PMC12394898 (Chemical Science, 2025)
